One assay concerns Cell membrane. Nature of the assay: Induction of bacterial inner membrane permeabilization in Escherichia coli assessed as carboxyfluorescein leakage measured for 45 mins by fluorescence based microplate reader assay. It is filed as subcellular. An outline of the steps:
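Liposomes were made from E. coli polar lipid extract loaded with 100 mM carboxyfluorescein in 10 mM Tris, pH 7.4, extruded through 100 nm membranes and gel-filtered. They were added at 10 μM final lipid to 2-fold peptide dilutions in Tris at 37 °C, with no cumulative additions. Dequenching was monitored for 45 min and normalized to 0.16% Triton X-100 after baseline subtraction. Values are the mean ± SD of triplicates; EC50 came from a variable-slope sigmoidal fit against log concentration.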

In the next assay the test system is Staphylococcus aureus. Nature of the assay: Antibacterial activity against Staphylococcus aureus ATCC 29213 assessed as inhibition of bacterial growth at 6 to 12 hrs by dilution method. Particulars: time 6-12 hrs. The format is functional. The gist of the method: (§1)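 Broth-free microdilution MIC assay. Microbes were grown overnight in 3% TSB at 37 °C, washed twice and resuspended in Tris buffer, then adjusted by A600 to 1 × 10⁶ cells/mL (about 50 000 cells/well). Cells were mixed 1:1 with 2-fold serial dilutions of peptide in Tris buffer (highest tested 32.5 μM) and held 5 h. Then 20% TSB was added and plates incubated 6–12 h at 37 °C, depending on organism. MIC was read as the lowest concentration giving 100% growth inhibition. Run in triplicate.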

Assay [1] concerns U-937. Nature of the assay: Cytotoxicity against human U-937 cells assessed as cell survival at 20 uM incubated for 72 hrs by FMCA assay. The format is functional, cell-based. An outline of the steps: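 FMCA with U937 human lymphoma cells, about 20 000 cells/well, exposed to 2-fold peptide dilutions for 72 h at 37 °C in 5% CO₂. Cells were washed with PBS and given FDA in Q2 buffer (NaCl/HEPES, pH 7.4) for 40 min at 37 °C. Fluorescence was read at ex 485/em 538 nm. Viability was expressed as % of control after blank subtraction; IC50 came from a variable-slope sigmoidal fit against log concentration.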

The subject of another assay is Pseudomonas aeruginosa. Nature of the assay: Antibacterial activity against Pseudomonas aeruginosa ATCC 27853 assessed as inhibition of bacterial growth at 6 to 12 hrs by dilution method. It is filed as functional. To be noted: time 6-12 hrs. An outline of the steps:
as §1

The test system of a further assay is Candida albicans. Nature of the assay: Antibacterial activity against Candida albicans ATCC 90028 assessed as inhibition of bacterial growth at 6 to 12 hrs by dilution method. The format is functional. Particulars: time 6-12 hrs. An outline of the steps:
as §1

The subject of assay [2] is U-937. Nature of the assay: Cytotoxicity against human U-937 cells assessed as inhibition of cell growth incubated for 72 hrs by FMCA assay. The format is functional, cell-based. Particulars: U-937, 72 h. An outline of the steps: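 FMCA with U937 human lymphoma cells, about 20 000 cells/well, exposed to 2-fold peptide dilutions for 72 h at 37 °C in 5% CO₂. Cells were washed with PBS and given FDA in Q2 buffer (NaCl/HEPES, pH 7.4) for 40 min at 37 °C. Viability was expressed as % of control after blank subtraction; IC50 came from a variable-slope sigmoidal fit against log concentration.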

The structures appear in SMILES notation. ≈ marks a conversion by molar mass, not a printed value. Calls of active or inactive are those of the source. The rule behind the calls is not given here. Where a SMILES comes first, the peptide text is derived from it. Bridges are numbered along the chain shown (N, C = ends).

The term EC50 denotes the midpoint of the concentration-response curve. A word on the MIC: it is the least concentration at which growth counts as inhibited. As a reminder, the IC50 is the point on the concentration scale where inhibition reaches its midpoint.

As to `CC[C@H](C)[C@@H]1NC(=O)CNC(=O)[C@H](CC(N)=O)NC(=O)[C@H]([C@@H](C)CC)NC(=O)[C@H](Cc2ccc(O)cc2)NC(=O)[C@@H]2CSSC[C@H]3NC(=O)CNC(=O)[C@H](Cc4ccccc4)NC(=O)[C@H](Cc4ccc(O)cc4)NC(=O)[C@H](C)NC(=O)[C@@H]4CSSC[C@H](NC(=O)[C@H](CO)NC(=O)[C@H](CSSC[C@H](NC(=O)[C@H](C)NC1=O)C(=O)NCC(=O)N[C@@H](CCC(=O)O)C(=O)N[C@@H](CO)C(=O)N4)NC(=O)CNC(=O)[C@@H]1CCCN1C(=O)[C@H]([C@@H](C)CC)NC(=O)[C@H](Cc1c[nH]c4ccccc14)NC3=O)C(=O)N[C@@H](CCCCN)C(=O)N[C@@H](CC(=O)O)C(=O)N[C@@H](CCCCN)C(=O)N[C@@H](C(C)C)C(=O)N2`, in the assay on Cell membrane, the EC50 stood at 140 nM. Also, the minimum inhibitory concentration (MIC) in the assay with Staphylococcus aureus, in the assay with Pseudomonas aeruginosa and with Candida albicans was above 10 µM throughout. Further, the outcome in the assay with U-937 [1] was Active.

As for `CC[C@H](C)[C@@H]1NC(=O)[C@H](Cc2ccccc2)NC(=O)[C@H](C(C)C)NC(=O)[C@@H]2CSSC[C@@H]3NC(=O)[C@H](CO)NC(=O)[C@H]4CSSC[C@H](NC(=O)[C@@H]5CCCN5C(=O)[C@H](C(C)C)NC(=O)CNC(=O)[C@H](CC(N)=O)NC(=O)[C@H](CC(N)=O)NC(=O)[C@H](Cc5ccc(O)cc5)NC(=O)[C@H](CSSC[C@H](NC(=O)[C@@H]5CCCN5C1=O)C(=O)N[C@@H](Cc1ccccc1)C(=O)N[C@@H]([C@@H](C)O)C(=O)N[C@@H]([C@@H](C)O)C(=O)N[C@@H](C(C)C)C(=O)N[C@@H](C(C)C)C(=O)NCC(=O)N4)NC(=O)[C@H](C(C)C)NC(=O)[C@H](CCCCN)NC(=O)[C@H](CC(=O)O)NC(=O)[C@H](CCCCN)NC3=O)C(=O)NCC(=O)N[C@@H](CCC(=O)O)C(=O)N[C@@H](CO)C(=O)N2`, the EC50 in the assay on Cell membrane came to 160 nM. Also, the minimal inhibitory concentration (MIC) in the assay with Staphylococcus aureus, with Pseudomonas aeruginosa and in the assay on Candida albicans was above 10 µM each time. The outcome in the assay on U-937 [1] was Active.

`CC[C@H](C)[C@@H]1NC(=O)[C@H](C(C)C)NC(=O)[C@H]([C@@H](C)O)NC(=O)[C@H]([C@@H](C)O)NC(=O)[C@H]([C@@H](C)CC)NC(=O)[C@H]2CSSC[C@@H]3NC(=O)[C@H](C(C)C)NC(=O)[C@H](CCCCN)NC(=O)[C@H](CC(=O)O)NC(=O)[C@H](CCCCN)NC(=O)[C@@H]4CSSC[C@H](NC(=O)[C@H](CO)NC(=O)[C@H](CCC(=O)O)NC(=O)CNC(=O)[C@H](CSSC[C@@H](NC(=O)CNC1=O)C(=O)N[C@@H](CO)C(=O)N4)NC(=O)[C@@H]1CCCN1C(=O)[C@H](C(C)C)NC(=O)CNC(=O)[C@H](CC(N)=O)NC(=O)[C@H]([C@@H](C)O)NC(=O)[C@H](Cc1ccc(O)cc1)NC3=O)C(=O)N[C@@H](C(C)C)C(=O)N[C@@H](Cc1ccccc1)C(=O)N[C@@H]([C@@H](C)CC)C(=O)N1CCC[C@H]1C(=O)N2`: the half-maximal effective concentration (EC50) in the assay with Cell membrane worked out at 160 nM. The minimum inhibitory concentration (MIC) in the assay on Staphylococcus aureus, with Pseudomonas aeruginosa and in the assay with Candida albicans was above 10 µM each time. For the same compound, the result in the assay on U-937 [1] was Active.

`CC[C@H](C)[C@@H]1NC(=O)[C@H](C)NC(=O)[C@H](CO)NC(=O)[C@H](CO)NC(=O)[C@H]([C@@H](C)CC)NC(=O)[C@@H]2CSSC[C@@H]3NC(=O)[C@H](C(C)C)NC(=O)[C@H](CCCCN)NC(=O)[C@H](CO)NC(=O)[C@H](CCCCN)NC(=O)[C@@H]4CSSC[C@H](NC(=O)[C@H](CO)NC(=O)[C@H](CCC(=O)O)NC(=O)CNC(=O)[C@H](CSSC[C@H](NC(=O)CNC1=O)C(=O)N[C@@H](CO)C(=O)N4)NC(=O)[C@@H]1CCCN1C(=O)[C@H]([C@@H](C)CC)NC(=O)CNC(=O)[C@H](CC(N)=O)NC(=O)[C@H](CCCNC(=N)N)NC(=O)[C@H](Cc1ccc(O)cc1)NC3=O)C(=O)N[C@@H](C(C)C)C(=O)N[C@@H](Cc1c[nH]c3ccccc13)C(=O)N[C@@H]([C@@H](C)CC)C(=O)N1CCC[C@H]1C(=O)N2` (cyclo(AIGCSCKSKVCYRNGIPCGESCVWIPCISS); disulfide 4-18, 6-22, 11-27): the values for the MIC with Staphylococcus aureus, in the assay on Pseudomonas aeruginosa and in the assay on Candida albicans were above 10 µM, 10 µM (≈ 31.4 µg/mL) and above 10 µM, respectively. In addition, the 50% inhibitory concentration (IC50) in the assay on U-937 [2] stood at 260 nM.

These data come from ChEMBL document CHEMBL5226362, “Screening for Cyclotides in Sri Lankan Medicinal Plants: Discovery, Characterization, and Bioactivity Screening of Cyclotides from Geophila repens” (J Nat Prod, 2023).
